pIC50: −log10 of the molar value. Like-named read-outs stand apart in the source and are kept apart here.
Legend:
[1] = test system: NCI-H23 cells; experiment: Cellular oxygen consumption rate; assay type: cell-based, human; details: NCI-H23, 1 h after drug
[2] = test system: panel of 39 human cancer cell lines (JFCR39); experiment: Growth inhibition profile, summary over the JFCR39 panel; assay type: cell-based
[3] = test system: xenograft tumors; details: ref Kojima et al. 2014; cited from earlier work
[4] = molecular target: bovine heart mitochondrial complex I (Bos taurus, UniProt P03887+P17694+P42026); experiment: Complex I activity; assay type: biochemical
[5] = test system: mitochondrial complexes (complex II–V); experiment: Activities of OxPhos complexes II-V; assay type: biochemical; details: II + III, IV, V (Fig. S2)
[6] = test system: NCI-H23 cells; experiment: Cellular ATP measurement; assay type: cell-based, human; details: NCI-H23, 6 h of treatment
Outline: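 NCI-H23 cells in RPMI 1640 with 5% FBS were plated at 1–2 × 10^5 cells/mL and incubated overnight at 37°C, 5% CO2. Test compound diluted in medium was added for 6 h, with final DMSO below 1%. Lysis buffer and substrate were added, and luciferase-based luminescence was read. ATP was expressed as % of solvent-treated wells; mean ± SEM, n = 3.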

[7] = test system: NCI-H23 cells; experiment: Viable cell number; assay type: cell-based, human; details: NCI-H23, 6 h of treatment
Outline: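 NCI-H23 cells were grown in RPMI 1640 with 5% FBS at 37°C, 5% CO2, and exposed to test compound (DMSO stocks 10 or 100 mmol/L) for 6 h. Viable cells were counted by trypan blue exclusion on an automated cell counter and expressed as % of nontreated control; mean ± SEM, n = 3.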

[8] = test system: mitochondrial DNA-deficient (ρ0) NCI-H23 cells; experiment: Growth of ρ0 versus ρ+ cells, sulforhodamine B assay; assay type: cell-based, human; details: NCI-H23 ρ0 vs ρ+, 48 h

bovine heart mitochondrial complex I, sequence (P03887 whole entry): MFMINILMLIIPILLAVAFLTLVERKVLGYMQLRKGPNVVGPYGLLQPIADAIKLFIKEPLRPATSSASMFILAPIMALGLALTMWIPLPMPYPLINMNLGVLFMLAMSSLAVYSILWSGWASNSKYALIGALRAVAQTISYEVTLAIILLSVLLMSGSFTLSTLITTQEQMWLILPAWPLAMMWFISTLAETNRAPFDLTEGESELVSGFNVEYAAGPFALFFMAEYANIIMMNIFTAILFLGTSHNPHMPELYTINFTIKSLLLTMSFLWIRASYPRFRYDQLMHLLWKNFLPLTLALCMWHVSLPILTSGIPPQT
bovine heart mitochondrial complex I, sequence (P42026 38-216): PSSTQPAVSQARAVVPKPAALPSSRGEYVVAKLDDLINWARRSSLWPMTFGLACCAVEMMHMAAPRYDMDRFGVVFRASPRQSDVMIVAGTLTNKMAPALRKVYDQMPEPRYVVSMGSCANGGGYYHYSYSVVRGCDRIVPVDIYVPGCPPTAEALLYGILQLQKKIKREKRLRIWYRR
bovine heart mitochondrial complex I, sequence (P17694 34-463): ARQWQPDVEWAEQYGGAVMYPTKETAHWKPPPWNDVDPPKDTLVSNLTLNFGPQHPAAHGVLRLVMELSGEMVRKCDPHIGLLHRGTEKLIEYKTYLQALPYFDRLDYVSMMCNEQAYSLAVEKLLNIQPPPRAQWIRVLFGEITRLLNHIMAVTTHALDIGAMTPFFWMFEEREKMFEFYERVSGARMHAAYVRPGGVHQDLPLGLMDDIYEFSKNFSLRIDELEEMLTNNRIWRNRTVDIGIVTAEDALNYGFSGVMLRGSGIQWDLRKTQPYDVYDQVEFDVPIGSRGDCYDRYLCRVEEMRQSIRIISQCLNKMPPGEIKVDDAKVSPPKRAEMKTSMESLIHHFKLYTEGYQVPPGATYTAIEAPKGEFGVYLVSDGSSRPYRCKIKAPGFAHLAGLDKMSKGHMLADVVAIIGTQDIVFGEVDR

CCCCCCCCCCCC[C@@H](O)[C@H]1CC[C@H]([C@H](O)CCCCCCCCCCNC(=O)c2ccsc2)O1 [JCI-20679, N‐((R)‐11‐Hydroxy‐11‐{(2R,5R)‐5‐[(R)‐1‐hydroxytridecyl]tetrahydrofuran‐2‐yl}undecyl)thiophene‐3‐carboxamide]
effect on cellular oxygen consumption rate [1]: inhibited the oxygen consumption of NCI‐H23 cells in a dose‐dependent manner
GI50 ([2]; 48 h, read-out: MG-MID, the mean of log GI50 values for 39 cell lines (converted)): 2750 nM
GI50 ([2]; read-out: mean GI50 within the JFCR39 panel): 2750 nM
antitumor activity in mouse xenograft models [3]: more potent antitumor activity than solamin
side effects in mouse xenograft models [3]: no severe side effects
pIC50 [4]: 6.77
complex I inhibition, activity relative to rotenone ([4]; ratio of IC50 values): seven times less activity than rotenone
complex I inhibition, times greater activity than phenformin ([4]; ratio of IC50 values): 6000 times
complex I inhibition, times greater activity than solamin ([4]; ratio of IC50 values): 30 times
inhibition of mitochondrial complexes II–V [5]: None of the other mitochondrial complexes (complex II–V) were inhibited
effect on intracellular ATP content [6]: ATP depletion by JCI‐20679 in a dose‐dependent manner
viable cell number [7]: hardly changed
sensitivity of ρ0 cells compared with ρ+ cells [8]: more resistant

CN(C)c1cccc2c(S(=O)(=O)NCCCCCCCCC[C@@H](O)[C@H]3CC[C@H]([C@H](O)CCCCCCCCCCNC(=O)c4ccsc4)O3)cccc12 [JCI-13291, N‐[(R)‐11‐((2R,5R)‐5‐{(R)‐10‐[5‐(Dimethylamino)naphthalene‐1‐sulfonamido]‐1‐hydroxydecyl}tetrahydrofuran‐2‐yl)‐11‐hydroxyundecyl]thiophene‐3‐carboxamide]
effect on cellular oxygen consumption rate [1]: inhibited the aerobic aspiration of NCI‐H23 cells
effect on intracellular ATP content [6]: depleted intracellular ATP content

COc1cc2c(cc1OC)[C@@H]1C(=O)c3ccc4c(c3O[C@@H]1CO2)C=CC(C)(C)O4 [Deguelin, reference compound]
pIC50 [4]: 7.40

C=C(C)[C@H]1Cc2c(ccc3c2O[C@@H]2COc4cc(OC)c(OC)cc4[C@@H]2C3=O)O1 [Rotenone, reference compound]
effect on cellular oxygen consumption rate [1]: inhibited the oxygen consumption of NCI‐H23 cells in a dose‐dependent manner
